Our source for the Activity and IC50 values is ChEMBL document CHEMBL1152789, “Synthesis of 2-(5-((5-(4-chlorophenyl)furan-2-yl)methylene)-4-oxo-2-thioxothiazolidin-3-yl)acetic acid derivatives and evaluation of their cytotoxicity and induction of apoptosis in human leukemia cells” (Bioorg Med Chem, 2009).

The structures appear in SMILES notation. The source made the active and inactive calls. The rule behind the calls is not given here. Bounds are passed on as bounds.

The test system of test [1] is K562. Kind of test: Cell cycle arrest in human K562 cells assessed as decline of G1 phase after 48 hrs by PI staining based flow cytometry. In kind it is functional. The procedure, abridged:
(§1)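 K562 cells, 0.75 × 10⁵ cells/ml, incubated at 37 °C with 10, 50 and 100 µM compound for 48 h, with a DMSO vehicle control. Cells were washed, fixed in 70% ethanol, RNase A treated, and stained with propidium iodide for half an hour before flow cytometry. At least 10,000 cells were acquired per sample, and G0/G1 (subG1), G1, S and G2/M fractions were read from the DNA histograms.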

Test [2] relates to K562. Description: Cell cycle arrest in human K562 cells assessed as accumulation at G0/G1 phase after 48 hrs by PI staining based flow cytometry. In kind it is functional. The procedure, abridged: as §1
The test system of test [3] is REH. Description: Cytotoxicity against human REH cells at >= 100 uM after 48 to 72 hrs by MTT assay. The test is classed as functional, cell-based. The procedure, abridged: (§2)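 Log-phase cells (1 × 10⁴/well) were plated in triplicate in RPMI 1640 with 10% heat-inactivated FBS and penicillin/streptomycin, at 37 °C in 5% CO2. Cells were treated with 10, 100 or 250 µM compound and harvested at 48 and 72 h. MTT (5 mg/ml) was added at 37 °C, formazan was dissolved in DMF/SDS detergent, and A570 was read minus a medium blank. Viability is expressed as % of DMSO vehicle, and IC50 was estimated at 72 h.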

Test [4] deals with REH. Description: Cytotoxicity against human REH cells after 72 hrs by MTT assay. In kind it is functional, cell-based. The procedure, abridged: as §2
Test [5] deals with K562. Kind of test: Cell cycle arrest in human K562 cells assessed as change in cell cycle pattern after 48 hrs by PI staining based flow cytometry. In kind it is functional. The procedure, abridged:
as §1

For test [6], the system named is K562. Kind of test: Induction of apoptosis in human K562 cells assessed as chromosomal DNA fragmentation at 100 uM after 72 hrs by agarose gel electrophoresis. In kind it is functional, cell-based. The procedure, abridged:
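K562 cells were cultured with 10, 50 or 100 µM compound for 72 h, with a DMSO lane as control. Genomic DNA was extracted, resuspended in TE buffer, and run on a 1% agarose gel at 30 V for 6 h. Laddering or smearing was viewed by ethidium bromide staining.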

The test system of test [7] is K562. Description: Cell cycle arrest in human K562 cells assessed as decline of G2/M phase after 48 hrs by PI staining based flow cytometry. In kind it is functional. The procedure, abridged: as §1
Test [8] deals with K562. Kind of test: Cytotoxicity against human K562 cells after 72 hrs by MTT assay. The test is classed as functional, cell-based. Particulars: K562, 72 h. The procedure, abridged:
as §2

In test [9] the test system is K562. Description: Cytotoxicity against human K562 cells at >= 100 uM after 48 to 72 hrs by MTT assay. The test is classed as functional, cell-based. The procedure, abridged:
as §2

As for `COc1ccc(CNC(=O)CN2C(=O)/C(=C/c3ccc(-c4ccc(Cl)cc4)o3)SC2=S)cc1`, the result in the test with K562 [1], with K562 [2], in the test with REH [3], in the test with K562 [6], with K562 [7] and in the test on K562 [9] was Active. The figures for the IC50 in the test with REH [4] and with K562 [8] were 44 µM and 40 µM, respectively. Also, the Activity entry with K562 [5] was “Dose-dependent effect”.

Consider `O=C(CN1C(=O)/C(=C/c2ccc(-c3ccc(Cl)cc3)o2)SC1=S)Nc1nnn[nH]1`, for which the outcome with REH [3] and in the test with K562 [9] was Active. The IC50 worked out at 50 µM in the test with REH [4] and 52 µM with K562 [8].

Consider `Cc1ccc(CNC(=O)CN2C(=O)/C(=C/c3ccc(-c4ccc(Cl)cc4)o3)SC2=S)cc1`, for which the outcome in the test with REH [3] and with K562 [9] was Active. The IC50 in the test with REH [4] and in the test with K562 [8] was 45 µM throughout.

Consider `Cc1cccc(CNC(=O)CN2C(=O)/C(=C/c3ccc(-c4ccc(Cl)cc4)o3)SC2=S)c1`, for which the result in the test on K562 [1], in the test with K562 [2], in the test with REH [3], in the test on K562 [7] and with K562 [9] was Active. The results for the IC50 in the test on REH [4] and in the test on K562 [8] were 53 µM and 48 µM, respectively. For the same compound, the Activity entry in the test on K562 [5] is “Dose-dependent effect”.

Turning to `N#Cc1cc(NC(=O)CN2C(=O)/C(=C/c3ccc(-c4ccc(Cl)cc4)o3)SC2=S)ccc1C(F)(F)F`, the IC50 in the test on REH [4] and in the test with K562 [8] was more than 250 µM throughout.

As for `O=C(CN1C(=O)/C(=C/c2ccc(-c3ccc(Cl)cc3)o2)SC1=S)NCc1ccc(Br)cc1`, the outcome with REH [3] and in the test on K562 [9] was Active. In addition, the IC50 in the test with REH [4] came to 75 µM; in the test with K562 [8] it was 68 µM.

As to `O=C(CN1C(=O)/C(=C/c2ccc(-c3ccc(Cl)cc3)o2)SC1=S)NCc1ccccc1Cl`, the result in the test with REH [3] and in the test with K562 [9] was Active. In addition, the IC50 worked out at 70 µM in the test on REH [4] and 64 µM with K562 [8].

Regarding `O=C(CN1C(=O)/C(=C/c2ccc(-c3ccc(Cl)cc3)o2)SC1=S)NCc1ccc(F)cc1`, the results for the half-maximal inhibitory concentration (IC50) in the test on REH [4] and in the test on K562 [8] were 165 µM and 150 µM, respectively.

`N#Cc1ccc(NC(=O)CN2C(=O)/C(=C/c3ccc(-c4ccc(Cl)cc4)o3)SC2=S)cc1`: the results for the IC50 in the test with REH [4] and in the test on K562 [8] were 90 µM and 85 µM, respectively.

On to `CCCCCCNC(=O)CN1C(=O)/C(=C/c2ccc(-c3ccc(Cl)cc3)o2)SC1=S`, for which the outcome in the test with REH [3] and with K562 [9] was Active. The IC50 was found to be 55 µM with REH [4] and 50 µM in the test on K562 [8].

For `O=C(CN1C(=O)/C(=C/c2ccc(-c3ccc(Cl)cc3)o2)SC1=S)NCc1ccc(C(F)(F)F)cc1`, the IC50 in the test on REH [4] came to 170 µM; in the test on K562 [8], 155 µM.
